13 compounds from ChEMBL document CHEMBL1240430, “Design & synthesis of 2-(substituted aryloxy)-5-(substituted benzylidene)-3-phenyl-2,5-dihydro-1H-[1,2,4] triazin-6-one as potential anticonvulsant agents” (Eur J Med Chem, 2010) can be followed below.

Data set [1] relates to Mus musculus. In words: Reduction of immobility time in albino Swiss mouse at 100 mg/kg, ip pretreated for 1 hrs by forced swimming test. Particulars: route intraperitoneal. It is filed as functional.
The test system of data set [2] is Mus musculus. As to the kind of experiment: Anticonvulsant activity in ip dosed albino mouse assessed as protection against scPTZ-induced seizures after 0.5 hrs. The data set is classed as functional. The procedure, abridged: (§1)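 Male albino mice (20-25 g) given test compounds i.p., suspended in 30% PEG 200, at 0.01 ml/g body weight, at 30, 100 and 300 mg/kg to 1–6 animals. Seizure protection checked 0.5 h and 4 h after dosing. Value is the minimal dose protecting 50% or more of animals.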

For data set [3], the system named is Mus musculus. In words: Anticonvulsant activity in ip dosed albino mouse assessed as protection against MES-induced seizures after 0.5 hrs. The data set is classed as functional. The procedure, abridged: as §1
For data set [4], the system named is Mus musculus. As to the kind of experiment: Anticonvulsant activity in ip dosed albino mouse assessed as protection against MES-induced seizures after 4 hrs. It is filed as functional. The procedure, abridged:
as §1

Data set [5] in a line: Neurotoxicity against ip dosed albino mouse assessed as inability of animal to maintain equilibrium on rod for 1 min after 0.5 hrs by rotarod test. Particulars: in vivo. (In general: The rotarod test checks motor coordination on a turning rod.)
Data set [6] relates to Mus musculus. As to the kind of experiment: Anticonvulsant activity in ip dosed albino mouse assessed as protection against scPTZ-induced seizures after 4 hrs. It is filed as functional. The procedure, abridged: as §1
The nature of data set [7]: Neurotoxicity against ip dosed albino mouse assessed as inability of animal to maintain equilibrium on rod for 1 min after 4 hrs by rotarod test. Particulars: in vivo.

Active and inactive are the calls of the source. The rule behind the calls is not given here.

For the compound `NC(=O)N1c2ccccc2C=Cc2ccccc21` [CARBAMAZEPINE], the Time in data set [1] came out at 169 s.

With `Cc1ccc(/C=C2/N=C(c3ccccc3)N(C(=O)c3ccc(C)cc3)NC2=O)cc1`, in data set [1], the Time is 145.83 s. Besides, the ED50 worked out at 30 mg/kg in data set [2], 100 mg/kg in data set [3], 100 mg/kg in data set [4] and 30 mg/kg in data set [6]. Also, in data set [5], the TD50 at 0.5 h is 300 mg/kg.

Regarding `Cc1ccc(/C=C2/N=C(c3ccccc3)N(C(=O)COc3ccccc3)NC2=O)cc1`, the ED50 in data set [2], in data set [3] and in data set [4] was 300 mg/kg in each case. Also, in data set [6], the ED50 result is “inactive”.

For `O=C1NN(C(=O)c2ccc(F)cc2)C(c2ccccc2)=N/C1=C/c1ccc(O)cc1`, the median effective dose (ED50) in data set [2] and in data set [3] was 300 mg/kg in each case. The ED50 entry in data set [4] and in data set [6] was “inactive” throughout.

For the compound `CCCC(CCC)C(=O)[O-].[Na+]` [VALPROATE SODIUM], the ED50 in data set [2] was determined as 300 mg/kg. For the same compound, the ED50 result in data set [6] was “inactive”.

In the case of `O=C1NN(C(=O)c2ccccc2Cl)C(c2ccccc2)=N/C1=C/c1ccccc1Cl`, the Time in data set [1] is recorded as 148.17 s. The ED50 worked out at 30 mg/kg in data set [2], 30 mg/kg in data set [3], 30 mg/kg in data set [4] and 100 mg/kg in data set [6]. The TD50 at 4 h in data set [7] is 300 mg/kg. Besides, in data set [5], the TD50 at 0.5 h is 300 mg/kg.

As for `COc1ccc(/C=C2/N=C(c3ccccc3)N(C(=O)c3ccc(C)cc3)NC2=O)cc1`, the Time in data set [1] was 151.5 s. The ED50 in data set [2] worked out at 30 mg/kg; in data set [3], 100 mg/kg; in data set [4], 100 mg/kg; in data set [6], 30 mg/kg. Further, the TD50 at 4 h in data set [7] was 300 mg/kg. Besides, the TD50 at 0.5 h in data set [5] stood at 300 mg/kg.

Regarding `O=C1NC(=O)C(c2ccccc2)(c2ccccc2)N1` [PHENYTOIN], the ED50 in data set [3] and in data set [4] was 30 mg/kg each time.

In the case of `O=C1NN(C(=O)c2ccc(Cl)cc2)C(c2ccccc2)=N/C1=C/c1ccccc1`, the ED50 came out at 100 mg/kg in data set [2], 100 mg/kg in data set [3], 300 mg/kg in data set [4] and 300 mg/kg in data set [6]. Moreover, the TD50 at 4 h in data set [7] was determined as 300 mg/kg. Also, the TD50 at 0.5 h in data set [5] turned out to be 300 mg/kg.

On to `Cc1ccc(C(=O)N2NC(=O)/C(=C\c3ccc(O)cc3)N=C2c2ccccc2)cc1`, for which the Time in data set [1] was determined as 147.33 s. Moreover, the ED50 in data set [2] came out at 100 mg/kg; in data set [3], 30 mg/kg; in data set [4], 100 mg/kg; in data set [6] it was 300 mg/kg.

As for `COc1ccc(/C=C2/N=C(c3ccccc3)N(C(=O)c3ccc(Cl)cc3)NC2=O)cc1`, the ED50 in data set [2] came to 100 mg/kg; in data set [3] it was 100 mg/kg; in data set [6] it was 300 mg/kg. In addition, the TD50 at 4 h in data set [7] came to 300 mg/kg. Also, the ED50 result in data set [4] is “inactive”. In data set [5], the TD50 at 0.5 h was 300 mg/kg.

As for `Cc1ccc(/C=C2/N=C(c3ccccc3)N(C(=O)Cc3ccc(Cl)cc3)NC2=O)cc1`, the ED50 in data set [2] was determined as 100 mg/kg; in data set [3], 100 mg/kg; in data set [4], 300 mg/kg; in data set [6] it was 300 mg/kg. In addition, the TD50 at 4 h in data set [7] is 300 mg/kg. The TD50 at 0.5 h in data set [5] amounted to 300 mg/kg.

Take `Cc1ccc(/C=C2/N=C(c3ccccc3)N(C(=O)c3ccc(Cl)cc3)NC2=O)cc1`: the ED50 amounted to 100 mg/kg in data set [2], 100 mg/kg in data set [3], 300 mg/kg in data set [4] and 100 mg/kg in data set [6].

Usually ED50 stands for the dose at which the effect has come halfway, by size or by number of responders.
